An excerpt weighted towards active compounds, which were near 2.8% of everything screened.
GRIN3A LBD mod: NR3A (human) ligand-binding domain modulation | Tm shift relative to glycine control, % at 25 µM | AID 1259313 | NR3A LBD differential scanning fluorimetry, Tm shift; 0% = protein alone, 100% = glycine-bound protein | actives 2.5% (n = 340,000);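 active = melting temperature shift of at least 10% of the positive control shift, at one fixed dose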
T cell modulator: T cell immune modulation candidate | 2C CD8+ T cell-vesicle binding, flow cytometry; stronger effect = lower value | response (vesicle binding), % at 7 µM | actives 0.068% (n = 330,000);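 active = response, share of CD8 T cells binding vesicles, and their 90th percentile fluorescence all below set limits, cut at about 80% in these data, passing the limit was not always enough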;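 note: values below 100% mean blocked vesicle binding to the CD8+ T cells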
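Read-out – percent CD8+ FL2 mean versus row control · System – murine 2C transgenic CD8+ T lymphocytes · Times – 1.5 h cell–vesicle binding at 37 °C, then 20 min icy labelling · Control set – naked vesicles low, QL9 vesicles with vehicle high · Detection – cytometric PE anti-B7-1 and Alexa647 anti-CD8 signals after 1% paraformaldehyde fixation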
Rtt109 Vps75: C. albicans Rtt109 histone acetyltransferase inhibition | inhibition, % at 34.9 µM | purified Rtt109/Vps75, ThioGlo CoA-SH fluorescence, 4 h | Q5AAJ8 | AID 540336 | actives 0.16% (n = 330,000);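 active = inhibition of at least 50% in every replicate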
Target sequence (Q5AAJ8 whole entry, looked up): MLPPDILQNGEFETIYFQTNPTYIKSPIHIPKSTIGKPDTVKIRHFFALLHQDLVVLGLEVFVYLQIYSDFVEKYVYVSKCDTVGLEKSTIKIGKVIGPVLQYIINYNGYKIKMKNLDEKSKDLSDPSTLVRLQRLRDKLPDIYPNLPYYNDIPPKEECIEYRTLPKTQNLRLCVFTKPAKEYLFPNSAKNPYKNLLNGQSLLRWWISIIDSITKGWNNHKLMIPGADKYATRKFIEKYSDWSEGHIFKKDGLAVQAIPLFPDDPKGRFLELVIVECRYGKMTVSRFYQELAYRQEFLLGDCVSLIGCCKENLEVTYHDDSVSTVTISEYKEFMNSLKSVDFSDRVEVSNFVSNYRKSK
JMJD2C inh: blocks human GASC-1 demethylase activity; Q9H3R0; GST-JMJD2C(1-420) H3K9me3 demethylation, DELFIA europium; inhibition, % at 2.35 µM; actives 0.069% (n = 330,000);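 active = more than half of a compound's replicate wells show inhibition beyond 50%, single wells judged on their own value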;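 note: signal counts dimethyl H3K9 product captured on neutravidin plate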
Of the large screens only hits and unclear results are named; the others gave an inactive call.

CCOC(=O)N1CCC(NCCNC(=O)c2cccc(F)c2)CC1	none
Cc1ccc(C(=O)NCCSc2ccc(Cl)cc2)cc1S(=O)(=O)Nc1ccccc1	GRIN3A LBD mod 22
CC(C)c1ccc(NC(=S)Nc2ccc3cn[nH]c3c2)cc1	none
CCN(CC)C(=O)[C@H]1CC(CC(=O)NCCC2=CCCCC2)C(=O)N2CCc3c([nH]c4ccc(OC)cc34)[C@]12C (stereo partly specified)	none (no result: T cell modulator, JMJD2C inh)
O=C(/C=C/c1ccccc1)CC(=O)c1ccccc1O	GRIN3A LBD mod 13
COc1cccc(C(=O)Nc2ccc(-c3nc4ccccc4o3)c(O)c2)c1	GRIN3A LBD mod 34
N#C/C(=C/C1=C(N2CCOCC2)C(=C/c2ccc(Cl)cc2)/CC1)C(=O)Nc1ccccc1F	none (no result: T cell modulator, JMJD2C inh)
CC1CC(OC(=O)C2CCN(S(=O)(=O)c3ccc(F)cc3)CC2)C(=O)O1 (stereo unspecified)	none (no result: T cell modulator, JMJD2C inh)
O=C(Cn1nnc2ccccc2c1=O)NCCc1ccc(Cl)cc1Cl	none
O=C(NC1CC2CCC1C2)C1COc2ccccc2O1 (stereo unspecified)	JMJD2C inh 68
Cc1ccc(-c2nnn3c2nc(NC(C)C)c2ccccc23)cc1	GRIN3A LBD mod 23
Oc1ccc(/C=N/Nc2ccnc3cc(Cl)ccc23)cc1O	GRIN3A LBD mod 20.8, Rtt109 Vps75 inconclusive
CCc1cccc2c(C(=O)CN3C(=O)C(=O)N(C4CCCC4)C3=O)c[nH]c12	GRIN3A LBD mod 23.1 (no result: JMJD2C inh)
O=[N+]([O-])c1ccc(/C=N/Nc2nc(N3CCOCC3)nc(N3CCOCC3)n2)cc1	none (no result: GRIN3A LBD mod)
O=C(Nc1cccc(F)c1)Nc1ccc2c(c1)CCC2	GRIN3A LBD mod 43
COc1cc2ccc(=O)oc2c(O[C@@H]2O[C@H](CO)[C@@H](O)[C@H](O)[C@H]2O)c1O	none
O=C(O)c1ccc(COc2ccccc2Cl)cc1	GRIN3A LBD mod 13
CC(=O)Nc1ccc(S(=O)(=O)N2CCN(C(=O)c3ncoc3-c3ccccc3C)CC2)cc1	none
O=C(Nc1ccccc1)Nc1ccc(Br)c(Cl)c1	GRIN3A LBD mod 29.7
Cc1cc(C)c(C#N)c(SCCS(=O)(=O)c2ccc(Cl)cc2)n1	none
CSCCC(NS(=O)(=O)c1ccc(Cl)cc1)C(=O)OCC(=O)c1c(C)[nH]c2ccccc12 (stereo unspecified)	GRIN3A LBD mod 17.5
Cc1nc(N/N=C/c2ccc(O)cc2)c2cnn(-c3ccccc3)c2n1	GRIN3A LBD mod 12
Cc1ccc(NC(=O)CSc2nc(N)c3c4c(sc3n2)CSC(C)(C)C4)cc1	GRIN3A LBD mod 24
CCOc1cc(/C=N/N=C(/N)c2nonc2N)cc(Br)c1OCc1ccc(Cl)cc1	none
c1ccc(-c2nc3cc4ccccc4cc3[nH]2)nc1	none
COc1ccccc1C(=O)Nc1nc(-c2cccs2)c(NC(C)=O)s1	none
Cc1ccc(-c2ccc(C3C(C#N)=C(N)Oc4n[nH]c(C)c43)o2)cc1 (stereo unspecified)	none
CCCc1nnc(NC(=O)CN2CCOCC2)s1	none
CN1C(=O)C(CC(=O)Nc2ccc(Cl)cc2)N(Cc2ccco2)C1=S (stereo unspecified)	none
O=C(Nc1ccccc1)c1ccc2c(c1)OCCO2	none
CC(C)[C@H]1C(=O)Nc2ccccc2N1C(=O)N[C@@H](Cc1ccccc1)C(=O)N[C@@H](C(=O)O)c1ccccc1	none
CCOc1ccc(NC(=O)c2ccccc2SC)cc1	none
CC(C)CC(=O)NC(=S)Nc1ccc(S(=O)(=O)NC(C)(C)C)cc1	Rtt109 Vps75 55
N#CCC(=O)Nc1ccc(C(=O)OC(C(=O)Nc2cc(C(F)(F)F)ccc2Cl)c2ccccc2)cc1 (stereo unspecified)	GRIN3A LBD mod 29
CCc1ccccc1OCC(=O)Nc1cccc(S(=O)(=O)NCc2ccco2)c1	none
CCc1nc(Nc2ccncc2)c2oc3ccccc3c2n1	none
O=[N+]([O-])c1ccc(N=Nc2c(Cl)cc(O)cc2Cl)cc1	GRIN3A LBD mod 17.6
Cc1ccc(C(=O)NCC(=O)OCC(=O)c2cc(C)n(Cc3ccco3)c2C)cc1	none
Cc1cc([N+](=O)[O-])ccc1-c1ccc(/C=N/NC(=O)c2ccc(Br)o2)o1	GRIN3A LBD mod 26.6
O=C(N/N=C/c1ccc(Cl)c([N+](=O)[O-])c1)c1ccc2nc[nH]c2c1	GRIN3A LBD mod 13
COc1cc2c(cc1NC(=O)c1cncc(Br)c1)oc1ccccc12	GRIN3A LBD mod 24 (no result: JMJD2C inh)
CS(=O)(=O)NCCNc1ccc(C(F)(F)F)cc1[N+](=O)[O-]	none
COc1ccc(C=NOCC(=O)OCC(=O)Nc2ccc(OC)cc2)cc1	GRIN3A LBD mod 42
Cc1ccc(NC(=O)CSc2nnc(NC(=O)c3ccc(S(=O)(=O)N4CCOCC4)cc3)s2)cc1	GRIN3A LBD mod 28
CC(=O)N/C(=C\c1cccc([N+](=O)[O-])c1)C(=O)NC1CCCCC1	GRIN3A LBD mod 11
C/C(=N\Nc1cc(C)nc(-c2ccccc2O)n1)c1ccccc1	GRIN3A LBD mod 14
FC(F)Sc1ccc(NC(=S)NC2CCC(NC(=S)Nc3ccc(SC(F)F)cc3)CC2)cc1 (stereo unspecified)	GRIN3A LBD mod 17.0
c1ccc(CCc2cc3ccccc3[nH]2)cc1	none
C[C@@H]1CN([C@@H](C)CO)C(=O)Cc2cc(NC(=O)Nc3ccc(F)cc3)ccc2O[C@@H]1CN(C)Cc1ccc(Cl)c(Cl)c1	GRIN3A LBD mod 18 (no result: JMJD2C inh)
CCn1c(/N=C/c2ccccc2NS(=O)(=O)c2ccc(C)cc2)nc2ccccc21	GRIN3A LBD mod 13 (no result: Rtt109 Vps75)
C[C@H](CO)N1C[C@H](C)[C@@H](CN(C)C(=O)NC2CCCCC2)Oc2ccc(NC(=O)CCC(F)(F)F)cc2C1=O	none (no result: JMJD2C inh)
CCOc1cc(S(=O)(=O)Nc2ccc(CC)cc2)ccc1Cl	GRIN3A LBD mod 12.9
NC(=S)N/N=C/c1ccc(-c2cccc([N+](=O)[O-])c2)o1	none
COc1ccc(S(=O)(=O)n2[nH]c(=O)c(CCO)c2C)c([N+](=O)[O-])c1	GRIN3A LBD mod 16
CCC(=O)NN1CCN(c2ccncc2S(=O)(=O)N2CCCCC2)CC1	none
Cc1ccc(NC(=O)c2ccccc2NS(=O)(=O)c2ccc(Cl)s2)cc1	GRIN3A LBD mod 25.9
CC(=O)/C(=N/Nc1ccccc1Cl)Sc1nnc(C(O)c2ccccc2)n1-c1ccccc1 (stereo unspecified)	none
COc1ccc2[nH]c(C)c(CCNc3ccc(C(F)(F)F)cc3[N+](=O)[O-])c2c1	GRIN3A LBD mod 19
CCN1C(=O)c2cccc3c(NS(=O)(=O)c4ccc(NC(C)=O)cc4)ccc1c23	none
O=C(Nc1ccc(Cl)cc1)N1CCN(c2ccc3nnc(-c4ccc(F)cc4)n3n2)CC1	GRIN3A LBD mod 27
CCOc1cccc(/C(O)=C2/C(=O)C(=O)N(Cc3cccnc3)C2c2ccco2)c1 (stereo unspecified)	none
Cc1cccc(-n2ncc3c(Nc4ccc(F)cc4)ncnc32)c1	GRIN3A LBD mod 24

Source: PubChem BioAssay (several laboratories)
